# Assay outcomes deposited in PubChem by The Scripps Research Institute Molecular Screening Center.
# PLCb3 inh: PLC-beta3 (human) inhibition, primary screen; Q01970; hit rate 0.18% among 370,000; inhibition, % at 12.2 µM; AID 720704; Purified PLC-beta3, fluorogenic substrate, fluorescence;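 further: 0% = median of compound wells on plate and 100% = full blocker control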
# Target sequence (Q01970 whole entry, looked up): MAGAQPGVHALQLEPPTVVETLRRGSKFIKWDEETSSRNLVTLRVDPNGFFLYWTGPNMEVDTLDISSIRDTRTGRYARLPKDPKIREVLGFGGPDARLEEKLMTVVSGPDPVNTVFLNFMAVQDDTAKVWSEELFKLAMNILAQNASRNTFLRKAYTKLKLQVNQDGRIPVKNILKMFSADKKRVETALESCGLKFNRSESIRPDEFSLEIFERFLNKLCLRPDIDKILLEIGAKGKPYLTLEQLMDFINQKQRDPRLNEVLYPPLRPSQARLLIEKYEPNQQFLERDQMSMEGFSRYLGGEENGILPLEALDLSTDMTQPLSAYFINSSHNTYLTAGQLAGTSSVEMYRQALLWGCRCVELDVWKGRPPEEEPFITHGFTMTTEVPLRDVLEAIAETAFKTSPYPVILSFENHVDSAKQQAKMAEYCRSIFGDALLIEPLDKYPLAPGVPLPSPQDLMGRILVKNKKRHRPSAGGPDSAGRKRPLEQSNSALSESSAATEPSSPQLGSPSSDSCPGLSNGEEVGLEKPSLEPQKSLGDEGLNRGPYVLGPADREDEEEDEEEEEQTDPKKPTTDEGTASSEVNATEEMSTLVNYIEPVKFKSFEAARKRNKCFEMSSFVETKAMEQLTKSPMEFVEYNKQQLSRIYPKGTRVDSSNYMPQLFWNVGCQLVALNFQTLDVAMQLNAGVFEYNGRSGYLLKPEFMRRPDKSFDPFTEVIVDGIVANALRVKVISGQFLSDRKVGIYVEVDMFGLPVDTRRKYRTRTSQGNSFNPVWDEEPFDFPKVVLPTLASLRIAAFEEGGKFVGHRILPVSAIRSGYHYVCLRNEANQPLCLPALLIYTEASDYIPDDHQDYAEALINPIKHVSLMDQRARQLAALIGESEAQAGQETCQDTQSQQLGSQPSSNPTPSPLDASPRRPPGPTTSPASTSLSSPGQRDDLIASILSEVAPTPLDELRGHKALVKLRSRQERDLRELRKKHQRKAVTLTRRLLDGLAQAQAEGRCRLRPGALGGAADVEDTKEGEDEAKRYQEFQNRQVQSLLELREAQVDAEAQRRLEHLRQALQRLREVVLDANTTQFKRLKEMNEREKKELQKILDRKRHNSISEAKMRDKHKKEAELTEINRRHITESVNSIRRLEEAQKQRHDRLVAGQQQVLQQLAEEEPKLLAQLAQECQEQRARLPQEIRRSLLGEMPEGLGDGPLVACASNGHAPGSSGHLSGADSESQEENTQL
# HGIII-sPLA2 inh: Blocks human group III sPLA2 activity | Q9NZ20 | hit rate 0.56% among 370,000 | inhibition, % at 12.2 µM | QFRET BODIPY PC-A2 liposome hydrolysis, fluorescence | AID 743126;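 active means inhibition above mean plus 3 SD of compounds lying within the high and low control bounds, cut at about 19% in these data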;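 further: 0% = median of test compound wells and 100% = no enzyme DMSO wells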
# ARFGAP1 inhibitor: inhibitors of rat ARFGAP1; inhibition, % at 16.5 µM; hit rate 0.26% among 360,000; Arfgap1-stimulated ARF1 GTP hydrolysis, GDP FP detection; AID 651572; Q62848;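 active means inhibition above a per-plate limit, mean inhibition of low control wells plus 3 SD, cut at about 25% in these data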;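 further: 0% = DMSO wells with enzyme and 100% = wells lacking Arfgap1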
#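 system = rat Arfgap1 catalytic domain, aa 1-136 | technique = FP, GDP Alexa 633 tracer displaced from anti-GDP antibody, 620/688 nm | compound = one concentration, 16.5 µM, DMSO 1.26% | medium = HEPES-based buffer, pH 7.5 | timing = compound-enzyme preincubation 20 min, reaction 120 min, detection 60 min, 25 °C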
# ASAP1 GAP inh: blocks human ASAP1-stimulated Arf1 GTP hydrolysis; GDP FP detection; inhibition, % at 16.5 µM; hit rate 0.19% among 360,000; AID 624377; in the data active means inhibition above about 25%;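 further: 0% = vehicle with enzyme and substrate and 100% = no enzyme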
# PLCg1 inh: inhibitors of human phospholipase C gamma1. P19174. purified PLC-gamma1, fluorogenic substrate, fluorescence. hit rate 0.84% among 370,000. inhibition, % at 12.2 µM; in the data active means inhibition above about 9.5%
# PLCg1 ctr: counter-screen for PLC-beta3 inhibitors: inhibitors of human PLC-gamma1. shares compounds with PLCg1 inh. purified PLC-gamma1, fluorogenic substrate, fluorescence. inhibition, % at 12.3 µM. hit rate 3.1% among 3,300. AID 743258; in the data active means inhibition above about 9.5%
# PLCb3 confirm: confirmation of human PLC-beta3 inhibitors. purified PLC-beta3, fluorogenic substrate fluorescence. shares compounds with PLCg1 inh. hit rate 1% among 3,300. inhibition, % at 12.3 µM
# * = called active by the depositor; · = no result given. An excerpt weighted towards active compounds, which were near 1.9% of everything screened. Unless noted, no stated cut-off is given here; in the data, active means inhibition above about 11%; inactive means the rest.
SMILES,PLCb3 inh,HGIII-sPLA2 inh,ARFGAP1 inhibitor,ASAP1 GAP inh,PLCg1 inh,PLCg1 ctr,PLCb3 confirm
C/C(=N\Nc1ccc(F)cc1F)c1ccccc1O,1.6,10.2,2.3,-5.1,11.6*,-5.8,-5.1
Cc1ccsc1C(=O)N1CCCC(C)(C(=O)NS(=O)(=O)C2CC2)C1 (stereo not given),5.0,3.2,14.6,12.0,9.8*,-0.2,3.1
O=C(NCCc1cccs1)Nc1nnc([C@H]2C[C@H](O)[C@@H](CO)O2)s1,-1.5,-1.4,1.0,1.1,11.0*,-11.7,-8.1
Cc1c(C(c2ccc(Br)cc2)c2c(C)n(C)n(-c3ccccc3)c2=O)c(=O)n(-c2ccccc2)n1C,-4.2,-0.5,-6.0,2.2,-1.9,·,·
CC(C)(C)CC(=O)Nc1cccc2c1CCCC2,0.4,2.3,9.9,-0.9,2.0,·,·
CC1(C(=O)Nc2cccc(NS(C)(=O)=O)c2)Cc2c(-c3cccc(C(N)=O)c3)ccnc2O1 (stereo not given),5.8,-0.7,0.1,8.3,4.8,·,·
c1ccn(-c2ccc(N3CCOCC3)cc2)c1,-0.7,-0.3,-5.4,6.7,0.4,·,·
O=C(Nc1ccc(F)cc1)OCc1cn(Cc2ccc(F)cc2F)nn1,0.4,-9.4,·,·,-0.4,·,·
CCN(CC)C(=O)C1=C(C)N(CCCN2CCCC2=O)C(=O)C(CC(=O)NCCCCc2ccccc2)C1 (stereo not given),9.0,1.1,7.8,0.2,9.8*,-9.4,-3.6
COc1ccc(OCC(=O)NCCC2=CCCCC2)c([N+](=O)[O-])c1,3.9,-4.0,-1.7,3.0,10.1*,-0.3,-5.7
COc1ccccc1NS(=O)(=O)c1ccc2ccccc2c1,-11.3,-13.0,-1.1,1.9,-6.8,·,·
COc1ccccc1C(=O)COC(=O)/C=C/c1ccccc1,-3.2,-16.4,3.3,11.4,9.6*,-6.3,-11.6
C=COc1ccc(N2C(=O)c3ccccc3OC2C)cc1 (stereo not given),-1.2,2.2,21.1,-0.8,13.8*,-3.4,-1.1
CCOC(=O)CC[C@H]1CC[C@]2(CCCN(C(=O)c3ccc4ccccc4n3)C2)O1,0.0,-1.2,·,·,-1.7,·,·
CCN(C(=O)CSc1nnc(Nc2cccc(C)c2C)s1)C1CCS(=O)(=O)C1 (stereo not given),3.4,-1.6,-8.3,-20.9,4.2,·,·
CS(=O)(=O)N1CCN(c2ccc(NC(=O)C(c3ccccc3)c3ccccc3)cc2)CC1,6.2,-32.9,3.8,19.0,9.6*,-7.2,-4.7
O=C(CCNc1n[nH]c(=O)[nH]c1=O)N1CCOCC1,-0.4,7.2,6.0,-5.8,13.8*,-7.2,-2.4
CC(=O)N[C@@H]1C[C@@H]2O[C@H](CO)CC[C@@H]2O[C@@H]1CCc1ccc(-c2ccc(F)cc2)cc1,-4.6,8.6,·,·,2.7,·,·
CC(C)C[C@@H]1NC(=O)[C@H]2C[C@@]3(C)c4ccccc4N[C@H]3N2C1=O,-9.6,5.9,·,·,-5.9,·,·
Cc1ccsc1S(=O)(=O)n1c(CN2CCOCC2)nc2ccccc21,0.7,0.2,·,·,0.4,·,·
O=C(CCNC(=O)c1ccccc1)NCCc1ccc(Cl)cc1,-0.1,3.5,4.8,-0.9,9.6*,-5.3,-4.1
COc1cccc(CN(C)C(=O)COc2cccc3c2OC(C)(C)C3)c1OC,12.6*,5.4,4.0,12.0,13.0*,-4.5,-3.7
Cc1ccc(-c2cc(N)n(-c3ccc(F)cc3)n2)cc1,1.0,8.8,7.0,15.6,12.9*,2.2,5.7
Cc1cccc(COCC(Cc2ccccc2)N2CCN(C(=O)c3ccc(Cl)c(Cl)c3)CCC2=O)c1 (stereo not given),4.3,-11.8,-2.8,2.8,3.5,·,·
Cc1nccn1CCCNC(=O)c1nc(Cn2cc([N+](=O)[O-])cn2)no1,2.2,8.2,11.9,-0.9,9.6*,8.6,1.9
SMILES,PLCb3 inh,HGIII-sPLA2 inh,ARFGAP1 inhibitor,ASAP1 GAP inh,PLCg1 inh,PLCg1 ctr,PLCb3 confirm
O=C(Nc1ccc(S(=O)(=O)Nc2ncccn2)cc1)c1ccc2ncsc2c1,-22.2,-6.4,4.1,-11.4,-4.1,·,·
CCNc1nc(OC)nc(N2CCC(Cc3ccccc3)CC2)n1,10.9*,7.2,-6.6,6.8,3.6,-3.6,-4.5
O=S(=O)(c1ccccc1)c1cnn(-c2ccccc2)c1-c1ccc(Cl)cc1,20.0*,-2.7,3.0,-1.0,0.6,0.8,16.6*
COc1cc(NC(=O)C2CCCN(S(=O)(=O)c3ccc(C)c(C)c3)C2)cc(OC)c1 (stereo not given),3.4,-38.8,·,·,1.3,·,·
CCOC(=O)N1C(=O)C[C@](Sc2ccc(OC)cc2)(C(=O)N2CCCC2)[C@H]1c1ccc(OC)cc1,-2.2,7.0,·,·,-0.4,·,·
CC(CCc1ccccc1)NC(=O)COC(=O)C12CC3CC(CC(Br)(C3)C1)C2 (stereo not given),4.6,-5.2,3.2,11.2,0.4,·,·
CCCCCn1c(SCC2CCCO2)nc2cc(C(=O)N3CCC(C(N)=O)CC3)ccc2c1=O (stereo not given),1.3,-12.5,-3.0,1.7,9.6*,-10.2,-7.2
CC(=O)Nc1ccc(S(=O)(=O)NC2CC(=O)N(c3ccc(C)cc3)C2)cc1 (stereo not given),4.1,2.6,9.6,1.3,5.6,·,·
O=[N+]([O-])c1cc(/C=N/NC(=S)Nc2ccccc2Cl)ccc1Cl,-0.9,3.8,-7.2,15.0,5.3,·,·
CN(C)S(=O)(=O)N1CCC(Oc2cccc(C(=O)NCCC3=CCCCC3)c2)CC1,-9.5,-15.2,10.8,1.7,10.8*,-11.7,-1.0
Cc1[nH]c2ccccc2c1-c1csc(N)n1,-14.0,1.8,9.1,23.2,-8.7,·,·
CCCCN1CNC(=S)N(c2ccccc2OCC)C1,2.5,7.2,4.7,2.7,11.2*,0.9,4.0
COc1ccc(NC(=O)/C(C#N)=C/c2cccnc2)c(OC)c1,-5.7,-4.2,9.1,-0.8,-1.8,·,·
O=C(CN(c1ccccc1Cl)S(=O)(=O)c1ccccc1)NC1CC2CCC1C2 (stereo not given),14.0*,-8.3,13.8,-5.2,5.6,-2.8,-50.7
Cn1c(=O)[nH]c(=O)c2c1nc(SCCN1CCOCC1)n2CCCc1ccccc1,11.7*,5.4,0.1,5.0,6.5,-0.1,0.9
CCOc1ccc(NC(=O)CN(C)C(=O)c2cc(C)oc2C)cc1OCC,-9.5,10.3,-6.3,-3.9,3.5,·,·
CN(C)S(=O)(=O)n1cc(/C=C(\NC(=O)c2ccccc2Cl)C(=O)NCCN2CCOCC2)c2ccccc21,-3.4,4.3,0.4,1.9,11.8*,0.4,3.2
